“Also recorded” adds a separate entry of the source. Some results are limits rather than exact numbers.

The text below walks through data of publication PMC6544531 (Nature chemistry, 2019).

In data set [1] the test system is farnesylated substrates (YnF labeling) in EA.hy926 cells. Format: cell-based, human. Particulars: for mean in-cell IC50 response (YnF labeling of farnesylated substrates): 10 µM YnF, 1 h inhibitor pre-incubation + 8 h. The essentials: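 EA.hy926 endothelial cells labeled with alkyne prenyl probe alongside increasing concentrations of prenyl transferase inhibitor. Lysates were spiked with a heavy SILAC standard, a lysate dual-labeled with 13C615N4-Arg/13C615N2-Lys (R10K8) plus the same probe. Probe-labeled proteins were quantified against this standard by spike-in SILAC chemical proteomics, giving dose-response curves per farnesylated substrate.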

In a further data set the target is FTase (Rattus norvegicus, UniProt Q02293+Q04631). The following applies: read-out: IC50 (weak FTI); cited from earlier work.
Another data set relates to EA.hy926 cells. In words: Cell toxicity observed during cell treatment. Format: cell-based, human. Particulars: data not shown.
The subject of data set [2] is YnGG labeling of farnesylated substrates in EA.hy926 cells. The data set is classed as cell-based, human. The essentials: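 Human EA.hy926 cells given an FTase inhibitor over a range of concentrations and labeled with YnF or YnGG in parallel. Probe incorporation was quantified proteome-wide by spike-in SILAC chemical proteomics. Changes in the YnF/YnGG incorporation ratio were compared with loss of YnF labeling across concentrations. Points are mean of n=3 ± standard deviation.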

Chain of FTase (Q02293 whole entry, one chain of several): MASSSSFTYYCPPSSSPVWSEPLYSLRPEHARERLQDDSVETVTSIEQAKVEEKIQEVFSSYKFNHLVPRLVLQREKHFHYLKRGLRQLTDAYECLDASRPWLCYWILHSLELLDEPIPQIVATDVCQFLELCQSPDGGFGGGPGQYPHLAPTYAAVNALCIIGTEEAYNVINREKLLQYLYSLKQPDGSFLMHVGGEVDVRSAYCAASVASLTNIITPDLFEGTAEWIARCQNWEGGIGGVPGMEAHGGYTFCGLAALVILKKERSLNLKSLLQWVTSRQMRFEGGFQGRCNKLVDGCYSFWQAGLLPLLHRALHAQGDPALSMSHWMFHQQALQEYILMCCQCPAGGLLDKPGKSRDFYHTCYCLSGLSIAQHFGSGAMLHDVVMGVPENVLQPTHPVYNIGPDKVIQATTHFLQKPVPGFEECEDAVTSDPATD

As for `COC(=O)[C@H](CCSC)NC(=O)c1ccc(NC[C@@H](N)CS)cc1-c1ccccc1` [FTI-277], in data set [1], the “selectivity at the whole proteome level” value was “excellent selectivity” and the “mean in-cell IC50 response (YnF labeling of farnesylated substrates)” value is reported as “micromolar”.

Turning to `CCCC[C@@H](C)/C=C(C)/C=C(\C)C(=O)NC1=C[C@@](O)(/C=C/C=C/C=C/C(=O)NC2=C(O)CCC2=O)[C@@H]2O[C@@H]2C1=O` [Manumycin A], in data set [1] (up to the highest concentration tested (10 µM)), the “impact on farnesylation (YnF labeling)” value is “no evidence that Manumycin A impacted farnesylation; also recorded: insensitive”. Moreover, at FTase, the IC50 (in general, the midpoint of a concentration-inhibition curve) is 5 µM. Moreover, the “concentration above which acute cell toxicity was evident” value in the data set on EA.hy926 cells was more than 10 µM.

With `Cn1cncc1[C@@](N)(c1ccc(Cl)cc1)c1ccc2c(c1)c(-c1cccc(Cl)c1)cc(=O)n2C` [Tipifarnib], in data set [1], the “selectivity at the whole proteome level” value is given as “excellent selectivity” and the “mean in-cell IC50 response (YnF labeling of farnesylated substrates)” value was “low nanomolar”. Also, the “concentration of maximum increase in YnGG labeling of KRAS” value in data set [2] (KRAS) is recorded as 10 nM. Besides, in data set [2] (NRAS), the “concentration of maximum increase in YnGG labeling of NRAS” value was determined as 5 nM. In data set [2] (RRAS2), the “concentration of maximum increase in YnGG labeling of RRAS2” value is given as 1 nM.
